Results on 35 compounds are retold here after ChEMBL document CHEMBL1764985, “Design, synthesis, and evaluation of coumarin-based molecular probes for imaging of myelination” (J Med Chem, 2011).

SMILES strings stand for the structures. Active and inactive are the calls of the source. The calls are words filed in the database; no cut-off is given here.

The target of series [1] is Myelin basic protein (Mus musculus) (UniProt P04370). Description: Binding affinity to corpus collosum myelin in central nervous system of mouse […] by fluorescent microscopy. It counts as tissue-based. The note with it: Corpus callosum.
Sequence of Myelin basic protein (Mus musculus) (P04370 whole entry): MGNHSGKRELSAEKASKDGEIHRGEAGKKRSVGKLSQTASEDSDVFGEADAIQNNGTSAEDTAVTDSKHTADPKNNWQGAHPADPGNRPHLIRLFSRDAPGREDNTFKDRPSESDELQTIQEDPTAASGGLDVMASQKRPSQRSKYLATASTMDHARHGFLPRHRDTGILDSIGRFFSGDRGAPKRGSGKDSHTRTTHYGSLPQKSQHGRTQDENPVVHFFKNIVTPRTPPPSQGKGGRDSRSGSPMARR
For series [2] the target is unchanged. Description: Binding affinity to caudate putamen myelin in mouse by fluorescent microscopy. It counts as tissue-based. In outline:
(§1)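 Wild-type mice given 40 mg/kg via tail vein under anesthesia, then perfused transcardially with saline followed by 4% PFA in PBS. Brain sections imaged by fluorescence microscopy (BP470/40 nm filter) for in situ staining in cerebellum, caudate putamen/striatum and temporal cortex. Same sections co-stained with anti-MBP antibody for comparison.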

For series [3] the target is unchanged. Description: Binding affinity to temporal cortex myelin in mouse by fluorescent microscopy. It counts as tissue-based. The gist of the method: as §1
For series [4] the target is unchanged. Briefly: Binding affinity to cerebellum myelin in central nervous system of mouse […] by fluorescent microscopy.
The target is the same in series [5]. Briefly: Binding affinity to sciatic nerve myelin in peripheral nervous system of mouse at 100 uM […] by Black gold II staining.
Series [6] deals with Mus musculus. Description: Binding affinity to sciatic nerve myelin in C57BL/6 mouse at 40 mg/kg after 20 mins, iv after 10 mins by fluorescent microscopy. Type of series: functional, organism-based. The arrangement: dose 40 mg/kg. The gist of the method: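 Eight-week C57BL/6 mice dosed 40 mg/kg by tail vein in saline; saline alone as control. At 10 min, mice anesthetized with isoflurane and sciatic nerves surgically exposed and imaged under a dissection fluorescence microscope (LP 590 filter). Nerves imaged again after perfusion.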

The nature of series [7]: Lipophilicity, log P of the compound. It counts as physicochemical. The note with it: octanol/water.
Series [8] is filed under the species Mus musculus. Description: Selectivity for mouse white matter myelin over gray matter myelin. It counts as tissue-based. In outline: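 Mouse brain sections stained with compound at 100 μM. Fluorescence intensity measured in predefined ROIs: part of the corpus callosum (white matter) and a subcortical gray matter region. White/gray intensity ratio calculated; mean ± SD, n = 3.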

The target of series [9] is Myelin basic protein (Mus musculus) (UniProt P04370). Briefly: Binding affinity to corpus collosum myelin in myelin deficient shiverer mouse assessed as myelination levels at 100 uM after 20 mins by fluorescent microscopy relative to control. The note with it: Corpus callosum. The gist of the method: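 Frozen 20 μm brain sections from wild-type C57BL/6 and shiverer (C3Fe.SWV-Mbp^shi/J) mice stained with compound at 100 μM, with anti-MBP immunostaining of the same sections. Pixel intensity in a corpus callosum ROI (midline to below cingulum apex) quantified. Wild-type set to 100, shiverer expressed as percentage. Nonpaired Student's t test.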

A short description of series [10]: Half life of the compound in mouse brain. Type of series: ADME, tissue-based.

On to `CCN(CC)c1ccc(-c2ccc3cc(-c4nc5ccccc5[nH]4)c(=O)oc3c2)cc1`, for which the result in series [1] was Active.

In the case of `COc1ccc2ccc(=O)oc2c1`, the outcome in series [1] was inactive.

Turning to `CN(C)c1ccc(-c2cc3ccc(OCCCF)cc3oc2=O)cc1`, the result (in series [2]; in series [3]; in series [1]; in [4]; in series [5]; with Mus musculus [6]) was Active. This compound also came in with a logP in series [7] of 3.82. Moreover, the white/gray matter fluorescence ratio in the series filed under Mus musculus [8] was found to be 1.54. The Activity in series [9] was found to be 12%. The half-life in series [10] worked out at 20 min.

Take `O=c1cc(O)c2ccccc2o1`: the result in series [1] was inactive.

For `O=c1oc2ccccc2c(O)c1Cc1c(O)c2ccccc2oc1=O`, the outcome in series [1] was inactive.

With `CCN(CC)c1ccc(-c2ccc3cc(-c4ccc(CBr)cc4)c(=O)oc3c2)cc1`, the outcome in series [1] was Active.

With `Nc1ccc2c(C(F)(F)F)cc(=O)oc2c1`, the outcome in series [1] was inactive.

`CN(C)c1ccc2c(C(F)(F)F)cc(=O)oc2c1`: in series [1], the outcome was inactive.

Take `CCN(CC)c1ccc(-c2ccc3cc(-c4ccc(N)cc4)c(=O)oc3c2)cc1`: the outcome in [1] was Active.

Regarding `Nc1cc(=O)oc2ccccc12`, the outcome in series [1] was inactive.

For the compound `CN(C)c1ccc(-c2cc3cc(OCCF)ccc3oc2=O)cc1`, the result in series [1] was Active. Moreover, in the series filed under Mus musculus [8], the white/gray matter fluorescence ratio came to 1.33.

For the compound `Cc1ccc2ccc(=O)oc2c1`, the result in series [1] was inactive.

For `CCN(CC)c1ccc(-c2ccc3cc(C(=O)c4cccs4)c(=O)oc3c2)cc1`, the outcome in [1] was Active.

Turning to `CCN(CC)c1ccc(-c2ccc3cc(-c4nc5ccccc5n4C)c(=O)oc3c2)cc1`, in [1], the outcome was Active.

Turning to `CC(=O)Oc1ccc2cc(-c3ccc(N(C)C)cc3)c(=O)oc2c1`, the result in [1] was Active. Also, the white/gray matter fluorescence ratio in the series filed under Mus musculus [8] stood at 1.35.

In the case of `CC(=O)Oc1ccc2oc(=O)c(-c3ccc(N(C)C)cc3)cc2c1`, in series [1], the outcome was Active. For the same compound, in the series filed under Mus musculus [8], the white/gray matter fluorescence ratio came out at 1.53.

Regarding `Nc1ccc(-c2cc3ccccc3oc2=O)cc1`, the result in series [1] was Active. For the same compound, the white/gray matter fluorescence ratio in the series filed under Mus musculus [8] is 1.39.

On to `O=c1cc(C(F)(F)F)c2ccc(O)cc2o1`, for which the result in series [1] was inactive.

Take `Nc1cc2ccccc2oc1=O`: the outcome in series [1] was inactive.

Take `O=c1ccc2ccccc2o1`: the outcome in [1] was inactive.

For `CN(C)c1ccc(-c2cc3ccccc3oc2=O)cc1`, the outcome in [1] was Active. Besides, the white/gray matter fluorescence ratio in the series filed under Mus musculus [8] was found to be 1.34.

Turning to `O=c1oc2ccccc2cc1-c1ccc([N+](=O)[O-])cc1`, the outcome in series [1] was inactive.

On to `CN(C)c1ccc(-c2cc3cc(F)ccc3oc2=O)cc1`, for which the outcome in [1] was Active.

Regarding `CN(C)c1ccc(-c2cc3cc(OCCCF)ccc3oc2=O)cc1`, the outcome in [1] was Active. The white/gray matter fluorescence ratio in the series listed under Mus musculus [8] came out at 1.38.

For the compound `O=c1oc2ccccc2cc1O`, in series [1], the outcome was inactive.

In the case of `CN(C)c1ccc(-c2cc3cc(O)ccc3oc2=O)cc1`, the outcome in [1] was Active. In the series listed under Mus musculus [8], the white/gray matter fluorescence ratio is 1.48.

On to `Nc1ccc(-c2cc3cc(F)ccc3oc2=O)cc1`, for which the outcome in [1] was Active.

Consider `O=c1oc2ccc(F)cc2cc1-c1ccc([N+](=O)[O-])cc1`, for which, in series [1], the outcome was inactive.

`CN(C)c1ccc(-c2cc3ccc(OCCF)cc3oc2=O)cc1`: in series [1], the outcome was Active. Moreover, the white/gray matter fluorescence ratio in the series filed under Mus musculus [8] amounted to 1.52.

As to `CN(C)c1ccc(-c2cc3ccc(O)cc3oc2=O)cc1`, in series [1], the result was Active. The white/gray matter fluorescence ratio in the series listed under Mus musculus [8] came out at 1.25.

Turning to `CCN(CC)c1ccc(-c2ccc3cc(-c4nc5ccccc5s4)c(=O)oc3c2)cc1`, the outcome in series [1] was Active.

With `O=c1oc2ccccc2cc1-c1ccccc1`, the result in series [1] was inactive.

`Cc1cc(=O)oc2ccccc12`: the outcome in series [1] was inactive.

On to `O=c1oc2cc(O)ccc2cc1-c1ccccc1`, for which, in series [1], the outcome was inactive.

For `CCN(CC)c1ccc(-c2ccc3cc(-c4ccc([N+](=O)[O-])cc4)c(=O)oc3c2)cc1`, the result in [1] was Active.
